In ChEMBL document CHEMBL4811252, “Identification of novel 1,3-diaryl-1,2,4-triazole-capped histone deacetylase 6 inhibitors with potential anti-gastric cancer activity” (Eur J Med Chem, 2021):

Legend:
[1] = target: T1, Histone deacetylase 8 (Homo sapiens, UniProt Q9BY41); experiment: Inhibition of HDAC8 (unknown origin)
T1 sequence (Q9BY41 whole entry): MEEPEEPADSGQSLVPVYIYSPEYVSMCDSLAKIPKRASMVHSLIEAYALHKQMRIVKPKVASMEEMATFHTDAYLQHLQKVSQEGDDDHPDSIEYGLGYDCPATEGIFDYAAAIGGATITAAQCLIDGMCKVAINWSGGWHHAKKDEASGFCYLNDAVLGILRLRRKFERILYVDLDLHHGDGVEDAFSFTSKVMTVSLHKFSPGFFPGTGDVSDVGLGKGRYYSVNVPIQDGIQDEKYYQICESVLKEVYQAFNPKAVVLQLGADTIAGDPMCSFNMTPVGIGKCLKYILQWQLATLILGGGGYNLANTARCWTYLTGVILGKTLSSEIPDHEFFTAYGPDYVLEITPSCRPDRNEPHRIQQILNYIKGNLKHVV

[2] = target: T2, Protein deacetylase HDAC6 (Homo sapiens) (UniProt Q9UBN7); experiment: Inhibition of HDAC6 in human MGC803 cells assessed as accumulation of acetylated alpha-tubulin level after 48 hrs by Western blotting analysis; type: cell-based; settings: MGC-803, dose 2-8 µM
T2 sequence (whole entry): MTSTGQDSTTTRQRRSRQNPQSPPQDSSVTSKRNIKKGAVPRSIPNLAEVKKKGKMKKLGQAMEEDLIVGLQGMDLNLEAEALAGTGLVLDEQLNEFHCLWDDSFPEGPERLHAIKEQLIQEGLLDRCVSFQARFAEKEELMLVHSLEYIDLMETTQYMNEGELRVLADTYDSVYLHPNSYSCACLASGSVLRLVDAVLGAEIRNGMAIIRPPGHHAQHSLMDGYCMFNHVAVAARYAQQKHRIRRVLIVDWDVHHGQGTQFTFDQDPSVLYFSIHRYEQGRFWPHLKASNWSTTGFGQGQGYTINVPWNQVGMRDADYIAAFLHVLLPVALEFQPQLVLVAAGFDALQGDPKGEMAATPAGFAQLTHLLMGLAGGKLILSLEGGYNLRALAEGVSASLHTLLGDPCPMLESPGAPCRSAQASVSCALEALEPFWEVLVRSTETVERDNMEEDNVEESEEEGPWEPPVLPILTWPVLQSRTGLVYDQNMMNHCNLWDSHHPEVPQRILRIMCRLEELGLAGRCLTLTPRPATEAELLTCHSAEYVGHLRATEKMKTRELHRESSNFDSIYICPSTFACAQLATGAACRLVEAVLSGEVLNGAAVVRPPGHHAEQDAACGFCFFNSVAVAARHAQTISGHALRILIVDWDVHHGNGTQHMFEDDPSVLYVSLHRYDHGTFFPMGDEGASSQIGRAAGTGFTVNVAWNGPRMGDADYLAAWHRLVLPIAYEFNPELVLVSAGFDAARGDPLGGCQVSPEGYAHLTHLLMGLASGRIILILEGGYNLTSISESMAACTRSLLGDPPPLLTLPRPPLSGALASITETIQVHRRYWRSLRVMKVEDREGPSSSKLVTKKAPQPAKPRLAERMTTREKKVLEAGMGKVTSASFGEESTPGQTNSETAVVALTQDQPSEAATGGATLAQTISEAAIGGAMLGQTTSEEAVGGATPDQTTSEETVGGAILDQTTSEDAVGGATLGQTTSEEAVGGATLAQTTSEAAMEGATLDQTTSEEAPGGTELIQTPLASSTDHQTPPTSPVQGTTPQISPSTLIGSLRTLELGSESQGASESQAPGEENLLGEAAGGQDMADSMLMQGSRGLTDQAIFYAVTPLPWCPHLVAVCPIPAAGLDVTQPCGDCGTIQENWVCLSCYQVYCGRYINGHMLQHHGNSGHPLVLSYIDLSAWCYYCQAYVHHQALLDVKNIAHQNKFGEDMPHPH
Procedure, shortened: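 MGC803 cells treated for 48 h, then lysed (0.1% SDS, 150 mM NaCl, 25 mM Tris-HCl, 1% deoxycholate, 1% NP-40, 1% PMSF). Protein quantified by BCA and resolved on 8–10% SDS-PAGE onto PVDF. Blocked in 5% milk, primary antibodies overnight at 4 °C, HRP secondary, ECL. GAPDH, total α-tubulin and H3 as references. Mean ± SD of three experiments.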

[3] = system: MGC-803; experiment: Induction of apoptosis in human MGC803 cells assessed as viable cells at 4 uM measured after 48 hrs by Annexin-V FITC/PI staining based flow cytometry (reference value: 92.33%); type: functional; settings: read-out: Activity
[4] = system: MGC-803; experiment: Induction of apoptosis in human MGC803 cells assessed as early apoptotic cells at 4 uM measured after 48 hrs by Annexin-V FITC/PI staining based flow cytometry (reference value: 0.19%); type: functional
[5] = system: MGC-803; experiment: Induction of apoptosis in human MGC803 cells assessed as late apoptotic cells at 4 uM measured after 48 hrs by Annexin-V FITC/PI staining based flow cytometry (reference value: 2.74%); type: functional
[6] = system: MGC-803; experiment: Induction of apoptosis in human MGC803 cells assessed as viable cells at 8 uM measured after 48 hrs by Annexin-V FITC/PI staining based flow cytometry (reference value: 92.33%); type: functional; settings: read-out: Activity
[7] = system: MGC-803; experiment: Induction of apoptosis in human MGC803 cells assessed as late apoptotic cells at 8 uM measured after 48 hrs by Annexin-V FITC/PI staining based flow cytometry (reference value: 2.74%); type: functional
[8] = system: MGC-803; experiment: Inhibition of cell invasion in human MGC803 cells after 72 hrs by transwell assay; type: functional, cell-based; settings: dose 2-8 µM
Procedure, shortened: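 Matrigel-coated transwell: cells in upper chamber with 1% FBS medium, 20% FBS medium below, compound added, 72 h. Cells fixed in 4% paraformaldehyde, DAPI-stained, then imaged and analyzed by high-content analysis. Mean ± SD of three experiments versus DMSO.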

[9] = Acute toxicity in C57BL/6 mouse assessed as mortality at 2 g/kg, po administered via gavage measured up to 14 days; type: organism-based; settings: in vivo, 2000 mg/kg, 336 h, time <=14 day
Procedure, shortened: (§1)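 Mice aged 8-10 weeks, 20 females and 20 males, split into two groups: vehicle control (0.5% CMC-Na) or a single oral gavage dose of 2000 mg/kg. Animals were fed and observed normally for 14 days, recording body weight, mortality and behaviour. Heart, liver, spleen, lung and kidney sections were then fixed, embedded and H&E stained.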

[10] = Acute toxicity in C57BL/6 mouse assessed as change in body weight at 2 g/kg, po administered via gavage measured up to 14 days; type: organism-based; settings: in vivo, 2000 mg/kg, 336 h, time <=14 day; procedure, shortened: as §1
[11] = Acute toxicity in C57BL/6 mouse assessed as behavioral abnormalities at 2 g/kg, po administered via gavage measured up to 14 days; type: organism-based; settings: in vivo, 2000 mg/kg, 336 h, time <=14 day; procedure, shortened: as §1
[12] = Acute toxicity in C57BL/6 mouse assessed as liver tissue damage at 2 g/kg, po administered via gavage measured up to 14 days by HE staining based assay; type: organism-based; settings: in vivo, 2000 mg/kg, 336 h, time <=14 day; procedure, shortened: as §1
[13] = Acute toxicity in C57BL/6 mouse assessed as lung tissue damage at 2 g/kg, po administered via gavage measured up to 14 days by HE staining based assay; type: organism-based; settings: in vivo, 2000 mg/kg, 336 h, time <=14 day; procedure, shortened: as §1
[14] = target: T2, Protein deacetylase HDAC6 (Homo sapiens); settings: Sf9, dose 100.0 nM, time 40.0 min

Structure (SMILES): Cc1ccc(-c2nc(CNc3ccc(C(=O)NO)cc3)n(-c3ccccc3)n2)s1
- IC50 [1]: 349 nM
- inhibition [2]: Dose-Dependent Effect
- viability at 4 µM [3]: 79.3%
- Activity [4]: 2.95%
- Activity [5]: 15.5%
- viability at 8 µM [6]: 43.6%
- Activity [7]: 45.65%
- inhibition [8]: Dose-Dependent Effect
- Activity [9]: Non-Toxic
- Activity [10]: Non-Toxic
- Activity [11]: Non-Toxic
- Activity [12]: Non-Toxic
- Activity [13]: Non-Toxic
- inhibition [14]: 79.7%
